This note sets out measurements from ChEMBL document CHEMBL1122961 (J Med Chem, 1985).

Molecules are shown by their SMILES. Active and inactive are the calls of the source. The rule behind the calls is not given here.

Assay [1] concerns the target T1, Dopamine receptor (Bos taurus, UniProt Q95136+P20288). Nature of the assay: In vitro inhibitory activity against dopamine receptor from calf caudate using [3H]dopamine as radioligand. The class given is protein assay. The essentials: (§1)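 Displacement binding on brain homogenates as earlier described; four to six test concentrations typically, each incubated in triplicate. IC50 in nM derived by appropriately weighted regression analysis.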

For assay [2], the target named is T2, Adrenergic receptor alpha-2 (Rattus norvegicus, UniProt P22086+P19328+P22909).
T2 sequence (P22086 whole entry): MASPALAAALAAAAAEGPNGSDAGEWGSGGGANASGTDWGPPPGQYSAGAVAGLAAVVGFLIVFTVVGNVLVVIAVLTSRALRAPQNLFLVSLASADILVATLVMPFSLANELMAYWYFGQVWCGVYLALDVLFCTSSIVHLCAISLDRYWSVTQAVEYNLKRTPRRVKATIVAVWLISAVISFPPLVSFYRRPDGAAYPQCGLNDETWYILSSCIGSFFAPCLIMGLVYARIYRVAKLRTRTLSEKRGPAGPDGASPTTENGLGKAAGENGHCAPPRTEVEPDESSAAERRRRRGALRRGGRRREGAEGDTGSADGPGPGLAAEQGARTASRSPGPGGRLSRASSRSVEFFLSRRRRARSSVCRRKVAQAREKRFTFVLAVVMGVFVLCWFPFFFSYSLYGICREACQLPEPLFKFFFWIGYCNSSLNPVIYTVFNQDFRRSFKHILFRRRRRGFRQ
T2 sequence (P19328 whole entry): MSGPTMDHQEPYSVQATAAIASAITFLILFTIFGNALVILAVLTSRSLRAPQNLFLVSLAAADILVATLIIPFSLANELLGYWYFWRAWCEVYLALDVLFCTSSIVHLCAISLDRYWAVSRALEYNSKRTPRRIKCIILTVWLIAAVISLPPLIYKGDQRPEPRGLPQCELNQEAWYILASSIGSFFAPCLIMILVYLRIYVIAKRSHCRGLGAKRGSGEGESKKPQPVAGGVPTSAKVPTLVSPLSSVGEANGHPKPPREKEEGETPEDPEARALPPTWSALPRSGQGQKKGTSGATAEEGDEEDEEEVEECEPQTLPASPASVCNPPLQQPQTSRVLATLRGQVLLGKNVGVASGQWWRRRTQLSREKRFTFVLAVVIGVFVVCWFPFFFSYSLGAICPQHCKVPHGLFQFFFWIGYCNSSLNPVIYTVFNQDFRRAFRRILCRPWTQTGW
T2 sequence (P22909 whole entry): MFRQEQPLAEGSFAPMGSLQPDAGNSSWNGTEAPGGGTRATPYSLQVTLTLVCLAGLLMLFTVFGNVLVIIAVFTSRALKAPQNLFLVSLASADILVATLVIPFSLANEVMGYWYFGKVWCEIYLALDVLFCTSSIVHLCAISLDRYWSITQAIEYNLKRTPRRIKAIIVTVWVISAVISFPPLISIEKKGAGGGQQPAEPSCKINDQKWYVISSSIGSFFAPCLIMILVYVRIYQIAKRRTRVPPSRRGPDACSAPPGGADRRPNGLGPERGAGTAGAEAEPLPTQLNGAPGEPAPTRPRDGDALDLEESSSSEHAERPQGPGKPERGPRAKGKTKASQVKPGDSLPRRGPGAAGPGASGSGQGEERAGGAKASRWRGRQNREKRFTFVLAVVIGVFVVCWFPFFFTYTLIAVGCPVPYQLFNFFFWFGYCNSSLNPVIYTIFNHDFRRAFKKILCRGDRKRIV
The assay is described as follows: In vitro inhibitory activity against alpha-2 adrenergic receptor from rat brain minus cerebellum using [3H]clonidine as radioligand. The format is tissue-based. The method in brief:
as §1

The test system of assay [3] is Rattus norvegicus. Nature of the assay: In vivo inhibitory against lactation in female rat after peroral administration. The class given is functional. As to conditions: po, read-out: ID50 (the source's name). The essentials: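 […] rats dosed once daily from day 5 to 8. Nursing behaviour checked daily; dams losing more than two pups excluded.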
Assay [4] deals with Rattus norvegicus. The assay is described as follows: In vivo inhibitory activity against basal prolactin in male rat after subcutaneous administration. As to conditions: sc, read-out: ID50 (the source's name). The class given is functional. The essentials:
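Male rats given one subcutaneous injection and decapitated 4 h later; trunk blood serum collected. One to three groups of three rats per dose, sera of three rats pooled equally. Prolactin measured by double-antibody RIA, expressed against NIH rat Prl RP-1 standard. Dose giving 50% serum prolactin reduction estimated graphically.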

The target in assay [5] is Serotonin (5-HT) receptor. The assay is described as follows: In vitro inhibitory activity against serotonin receptor from whole rat brain using [3H]5-HT as radioligand.
Assay [6] addresses T1, Dopamine receptor. The assay is described as follows: In vitro inhibitory activity against dopamine receptor from calf caudate using [3H]spiperone as radioligand. The class given is protein assay. The method in brief:
as §1

Assay [7] has as its target T3, Adrenergic receptor alpha-1 (Rattus norvegicus, UniProt P15823+P23944+P43140).
T3 sequence (P15823 whole entry): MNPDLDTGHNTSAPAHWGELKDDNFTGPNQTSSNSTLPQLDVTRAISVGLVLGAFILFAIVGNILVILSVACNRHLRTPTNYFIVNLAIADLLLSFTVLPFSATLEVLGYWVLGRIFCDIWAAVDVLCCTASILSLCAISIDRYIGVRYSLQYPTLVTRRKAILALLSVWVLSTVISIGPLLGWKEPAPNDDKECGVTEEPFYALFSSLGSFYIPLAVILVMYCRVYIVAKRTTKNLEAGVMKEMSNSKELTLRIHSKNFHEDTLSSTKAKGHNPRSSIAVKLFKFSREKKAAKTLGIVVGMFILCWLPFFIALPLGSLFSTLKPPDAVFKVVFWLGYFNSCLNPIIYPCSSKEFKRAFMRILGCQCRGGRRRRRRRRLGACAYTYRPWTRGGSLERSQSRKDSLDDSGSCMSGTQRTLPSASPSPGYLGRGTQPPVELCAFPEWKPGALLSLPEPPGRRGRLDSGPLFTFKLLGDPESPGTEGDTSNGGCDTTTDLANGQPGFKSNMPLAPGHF
T3 sequence (P23944 whole entry): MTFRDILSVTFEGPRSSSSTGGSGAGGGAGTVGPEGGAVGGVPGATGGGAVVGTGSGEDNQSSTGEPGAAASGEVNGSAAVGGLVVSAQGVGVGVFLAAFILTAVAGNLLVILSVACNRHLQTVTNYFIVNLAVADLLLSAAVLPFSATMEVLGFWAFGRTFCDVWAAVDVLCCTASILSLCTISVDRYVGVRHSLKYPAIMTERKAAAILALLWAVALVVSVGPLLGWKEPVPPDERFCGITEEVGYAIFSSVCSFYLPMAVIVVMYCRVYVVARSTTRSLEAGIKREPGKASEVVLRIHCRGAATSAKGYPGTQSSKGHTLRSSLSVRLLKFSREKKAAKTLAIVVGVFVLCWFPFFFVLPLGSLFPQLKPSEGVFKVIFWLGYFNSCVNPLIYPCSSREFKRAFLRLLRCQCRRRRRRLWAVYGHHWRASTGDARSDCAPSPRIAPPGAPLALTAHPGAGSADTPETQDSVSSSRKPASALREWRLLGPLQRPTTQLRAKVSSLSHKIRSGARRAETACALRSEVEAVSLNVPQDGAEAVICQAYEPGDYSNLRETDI
T3 sequence (P43140 whole entry): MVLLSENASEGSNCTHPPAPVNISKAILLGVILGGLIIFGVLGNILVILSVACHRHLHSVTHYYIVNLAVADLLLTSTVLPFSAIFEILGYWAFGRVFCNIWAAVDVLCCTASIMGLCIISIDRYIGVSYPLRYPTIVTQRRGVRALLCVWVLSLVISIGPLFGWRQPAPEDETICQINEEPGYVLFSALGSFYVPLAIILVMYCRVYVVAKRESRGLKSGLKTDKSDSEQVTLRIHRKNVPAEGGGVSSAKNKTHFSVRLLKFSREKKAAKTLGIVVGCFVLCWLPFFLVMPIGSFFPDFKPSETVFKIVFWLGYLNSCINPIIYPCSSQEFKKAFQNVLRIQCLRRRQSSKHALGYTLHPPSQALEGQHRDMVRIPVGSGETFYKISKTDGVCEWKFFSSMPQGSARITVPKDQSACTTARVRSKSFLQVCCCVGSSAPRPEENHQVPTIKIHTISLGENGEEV
The assay is described as follows: In vitro inhibitory activity against alpha-1 adrenergic receptor from whole rat brain using [3H]WB-4101 as radioligand. The essentials:
as §1

Assay [8] relates to Rattus norvegicus. Nature of the assay: In vivo inhibitory activity against ovum implantation in female rat after subcutaneous administration. The format is functional. The following applies: sc, read-out: ID50 (the source's name). The method in brief:
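Adult proestrus Ivanovas female rats mated with fertile males; sperm-positive females randomised next morning (day 1), 4-10 per group. Single subcutaneous dose on day 5; killed day 12, uteri inspected for fetuses or implantation sites, absence counted as inhibition.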

Assay [9] addresses Serotonin (5-HT) receptor. Nature of the assay: In vitro inhibitory activity against serotonin receptor from rat frontal cortex using [3H]spiperone as radioligand. The format is tissue-based.
Assay [10] concerns Rattus norvegicus. The assay is described as follows: In vivo against inhibitory against lactation in female rat after peroral administration; i = No effect. The format is functional, organism-based.
In assay [11] the test system is Rattus norvegicus. The assay is described as follows: In vivo inhibitory activity against ovum implantation in female rat after subcutaneous administration; i = No effect. The format is functional, organism-based. The essentials: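 Adult proestrus Ivanovas female rats paired with males of proven fertility; sperm-positive next morning (day 1), randomised 4-10 per group. Single sc dose on day 5; killed day 12, uteri inspected for fetuses or implantation sites, none counting as inhibited.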

What is called IC50 is the concentration at which inhibition is half-maximal.

In the case of `CCCN1C[C@@H](CSC)C[C@@H]2Cc3c(O)cccc3C[C@H]21`, the IC50 came to 22 nM on Dopamine receptor [1]; 250 nM in assay [2]; 2000 nM in assay [5]; 60 nM on Dopamine receptor [6]; 640 nM in assay [7]; 720 nM in [9]. Further, the ED50 came to 0.058 mg/kg with Rattus norvegicus [3], 0.004 mg/kg in the assay on Rattus norvegicus [4] and 0.018 mg/kg in the assay with Rattus norvegicus [8].

`CCN(CC)S(=O)(=O)N[C@H]1C[C@@H]2c3cccc4[nH]cc(c34)C[C@H]2N(C)C1` [ETISULERGINE]: the ED50 with Rattus norvegicus [3] came out at 0.19 mg/kg; with Rattus norvegicus [8] it was 0.028 mg/kg. In addition, the IC50 in assay [5] is > 5000 nM.

Consider `CCCN1CC(NS(=O)(=O)N(CC)CC)CC2Cc3c(O)cccc3CC21` (stereo not drawn) [QUINAGOLIDE], for which the ED50 came out at 0.03 mg/kg in the assay on Rattus norvegicus [3], 0.005 mg/kg in the assay with Rattus norvegicus [4] and 0.017 mg/kg with Rattus norvegicus [8].

Consider `CCCN1C[C@H](CSC)C[C@@H]2c3cccc4[nH]cc(c34)C[C@H]21` [PERGOLIDE], for which the figures for the ED50 in the assay on Rattus norvegicus [4] and in the assay on Rattus norvegicus [8] were 0.0013 mg/kg and 0.021 mg/kg, respectively. Besides, the values for the IC50 in [5], in assay [7] and in assay [9] were 385 nM, 550 nM and 140 nM, respectively.

Take `CN1CCc2cccc3c2[C@H]1Cc1ccc(O)c(O)c1-3` [APOMORPHINE]: the ID50 entry with Rattus norvegicus [10] and in the assay on Rattus norvegicus [11] was “inactive” in each case. The IC50 in assay [5] is > 10000 nM.
